Source: ChEMBL document CHEMBL1124462, “Synthesis, DNA binding, and biological evaluation of synthetic precursors and novel analogues of netropsin” (J Med Chem, 1989)
In brackets after ≈: the same amount, converted by molar mass.

How the values were obtained:
Sindbis virus = experiment: Minimum inhibitory concentration required to reduce Sindbis virus induced cytopathogenicity by 50% in african green monkey (VeroB) cells; type: functional
In short: (§1)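 Cell cultures (PRK, HeLa or Vero B) are infected at 100 × CCID50. Cytopathogenicity is recorded once it reaches completion in the untreated virus-infected controls. The minimum inhibitory concentration is given in μg/mL.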

L1210 = experiment: Dose required to inhibit Murine leukemia (L1210) cell proliferation by 50%; type: functional; conditions: Mus musculus, read-out: CD50 (the source's name)
Human alphaherpesvirus 2 = experiment: Minimum inhibitory concentration required to reduce herpes simplex virus-2(G) induced cytopathogenicity by 50% in primary rabbit kidney cells (PRK); type: functional; in short: as §1
[1] = system: Vesicular stomatitis virus; experiment: Minimum inhibitory concentration required to reduce vesicular stomatitis virus induced cytopathogenicity by 50% in primary rabbit kidney cells (PRK); type: functional
[2] = system: Mammalian orthoreovirus 1; experiment: Minimum inhibitory concentration required to reduce reovirus-1 induced cytopathogenicity by 50% in african green monkey (VeroB)cells; type: functional; in short: as §1
Nucleic Acid [3] = experiment: Association constant against the polynucleotide poly (dA-dT).; type: nucleic-acid assay
In short: (§2)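 Competition with ethidium bromide binding at 25 °C in 0.01 M cacodylate buffer, pH 7.0, with 1.26 μM ethidium bromide and 1 μM polynucleotide. Bound ethidium is estimated from its fluorescence increase (V = 34 for poly(dA-dT), 25 for poly(dG-dC)). IC50 for 50% ethidium displacement comes from a fitted competition sigmoid. Kapp is calculated from IC50 assuming a binding size of four base pairs.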

Nucleic Acid [4] = experiment: Ratio of association constant of poly (dA-dT) and poly (dG-dC); type: nucleic-acid assay
In short: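 Kapp for poly(dA-dT) and for poly(dG-dC) is each determined by ethidium bromide competition in 0.01 M cacodylate, pH 7.0, 25 °C, with 1.26 μM ethidium and 1 μM polynucleotide. IC50 comes from a fitted competition sigmoid and is converted to Kapp assuming a four-base-pair binding size. The ratio is taken between the two polynucleotides.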

HeLa [5] = experiment: Minimum inhibitory concentration required to reduce Coxsackie virus B4 induced cytopathogenicity by 50% in HeLa cells; type: functional; conditions: Homo sapiens; in short: as §1
Raji = experiment: Dose required to inhibit Human B-Lymphoblast (Raji) cell proliferation by 50%; type: functional; conditions: read-out: CD50 (the source's name)
[6] = Dose required to inhibit Human T-Lymphoblast (Molt/4F) cell proliferation by 50%; type: functional; conditions: read-out: CD50 (the source's name)
Vero [7] = experiment: Minimum inhibitory concentration required to reduce parainfluenza virus-3 induced cytopathogenicity by 50% in african green monkey (VeroB) cells; type: functional, Human respirovirus 3; conditions: Chlorocebus sabaeus; in short: as §1
Semliki Forest virus = experiment: Minimum inhibitory concentration required to reduce semliki forest virus induced cytopathogenicity by 50% in african green monkey (VeroB) cells; type: functional; in short: as §1
HeLa [8] = experiment: Minimum cytotoxic concentration required to cause a microscopically detectable alteration of normal cell morphology and show antiviral activity in HeLa cells; type: functional; conditions: Homo sapiens
In short: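 HeLa cell cultures exposed to compound for the same duration as the antiviral assay, then examined microscopically. The minimum cytotoxic concentration is the lowest level causing detectable alteration of normal cell morphology. Values are in μg/mL.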

Nucleic Acid [9] = experiment: Association constant against polynucleotide poly (dG-dC); type: nucleic-acid assay; in short: as §2
Oryctolagus cuniculus = species on record: Oryctolagus cuniculus; experiment: Minimum cytotoxic concentration required to cause a microscopically detectable alteration of normal cell morphology and show antiviral activity in primary rabbit kidney (PRK) cells; type: functional
Vero [10] = experiment: Minimum cytotoxic concentration required to cause a microscopically detectable alteration of normal cell morphology and show antiviral activity in african green monkey (Vero B) cells; type: functional; conditions: Chlorocebus sabaeus
FM3A = experiment: In vitro inhibition of FM3A (murine mammary carcinoma) cell proliferation.; type: functional; conditions: Mus musculus, read-out: CD50 (the source's name)
Vero [11] = experiment: Minimum inhibitory concentration required to reduce Coxsackie virus B4 induced cytopathogenicity by 50% in african green monkey (VeroB) cells; type: functional, Coxsackievirus B4; conditions: Chlorocebus sabaeus; in short: as §1
Human alphaherpesvirus 1 = experiment: Minimum inhibitory concentration required to reduce herpes simplex virus-1 (KOS) induced cytopathogenicity by 50% in primary rabbit kidney cells(PRK); type: functional; in short: as §1

Row | SMILES | MIC (Sindbis virus) | CC50 (L1210) | MIC (Human alphaherpesvirus 2) | MIC [1] | MIC [2] | K app (Nucleic Acid [3]) | Ratio (Nucleic Acid [4]) | MIC (HeLa [5]) | CC50 (Raji) | CC50 [6] | MIC (Vero [7]) | MIC (Semliki Forest virus) | MCC (HeLa [8]) | K app (Nucleic Acid [9]) | MCC (Oryctolagus cuniculus) | MCC (Vero [10]) | CC50 (FM3A) | MIC (Vero [11]) | MIC (Human alphaherpesvirus 1)
1 | CC(NC(=O)c1cc(NC(=O)c2cc(NC(=O)CNC(=N)N)cn2C)cn1C)C(=O)NC(C)C(=O)OC(C)(C)C (stereo not drawn) | > 400 µg/mL | > 100 µg/mL | > 200 µg/mL | > 200 µg/mL | > 200 µg/mL | 4400 M⁻¹ | 6.29 | > 400 µg/mL | 54.7 µg/mL (≈ 97.7 µM) | > 100 µg/mL | > 400 µg/mL | > 400 µg/mL | > 400 µg/mL | 700 M⁻¹ | >200 µg/mL | > 400 µg/mL | > 100 µg/mL | > 400 µg/mL | > 200 µg/mL
2 | Cn1cc(NC(=O)c2cc([N+](=O)[O-])cn2C)cc1C(=O)NCCCNCCCCN | > 400 µg/mL | > 100 µg/mL | > 200 µg/mL | > 100 µg/mL | > 200 µg/mL | 440000 M⁻¹ | 5.37 | > 400 µg/mL | > 100 µg/mL | > 100 µg/mL | > 200 µg/mL | > 400 µg/mL | > 400 µg/mL | 82000 M⁻¹ | >200 µg/mL | > 400 µg/mL | – | > 200 µg/mL | > 200 µg/mL
3 | COC(=O)c1ccc([N+](=O)[O-])n1C | > 400 µg/mL | 28 µg/mL (≈ 152 µM) | > 400 µg/mL | > 400 µg/mL | > 200 µg/mL | – | – | > 400 µg/mL | 62.4 µg/mL (≈ 339 µM) | 66 µg/mL (≈ 358 µM) | > 100 µg/mL | > 400 µg/mL | 400 µg/mL | – | >400 µg/mL | 400 µg/mL | 84.7 µg/mL (≈ 460 µM) | > 200 µg/mL | > 400 µg/mL
4 | Cn1cc(NC(=O)c2cc(NC(=O)c3cc(NC=O)cn3C)cn2C)cc1C(=O)NCCC(=N)N | – | – | – | – | – | 8.5e+07 M⁻¹ | 3400 | – | – | – | – | – | – | 25000 M⁻¹ | – | – | – | – | –
5 | Cn1cc(NC(=O)c2cc([N+](=O)[O-])cn2C)cc1C(=O)O | > 400 µg/mL | > 100 µg/mL | > 400 µg/mL | > 400 µg/mL | > 400 µg/mL | – | – | > 400 µg/mL | > 100 µg/mL | > 100 µg/mL | > 200 µg/mL | > 400 µg/mL | > 400 µg/mL | – | >400 µg/mL | > 400 µg/mL | > 100 µg/mL | 150 µg/mL (≈ 513 µM) | > 400 µg/mL
6 | Cn1cc(NC(=O)CNC(=N)N)cc1C(=O)NCCCNCCCCN | > 400 µg/mL | > 200 µg/mL | > 400 µg/mL | > 400 µg/mL | > 200 µg/mL | – | 5.26 | > 400 µg/mL | > 200 µg/mL | > 200 µg/mL | > 200 µg/mL | > 400 µg/mL | > 400 µg/mL | – | >400 µg/mL | > 400 µg/mL | > 200 µg/mL | > 400 µg/mL | > 400 µg/mL
7 | Cn1cc([N+](=O)[O-])cc1C(=O)NCCC(=N)N | > 200 µg/mL | > 50 µg/mL | > 200 µg/mL | > 400 µg/mL | > 200 µg/mL | < 100 M⁻¹ | – | > 400 µg/mL | > 50 µg/mL | > 50 µg/mL | > 200 µg/mL | > 200 µg/mL | > 400 µg/mL | < 100 M⁻¹ | >400 µg/mL | > 400 µg/mL | – | > 200 µg/mL | > 200 µg/mL
8 | COC(=O)c1cc(NC(=O)c2cc([N+](=O)[O-])cn2C)cn1C | > 10 µg/mL | > 100 µg/mL | > 10 µg/mL | > 40 µg/mL | > 10 µg/mL | – | – | > 40 µg/mL | > 100 µg/mL | > 100 µg/mL | > 10 µg/mL | > 10 µg/mL | > 40 µg/mL | – | >40 µg/mL | > 40 µg/mL | > 100 µg/mL | > 10 µg/mL | > 10 µg/mL
9 | Cn1cc([N+](=O)[O-])cc1C(=O)O | > 400 µg/mL | > 100 µg/mL | > 400 µg/mL | > 400 µg/mL | > 400 µg/mL | – | – | > 400 µg/mL | > 100 µg/mL | > 100 µg/mL | > 400 µg/mL | > 400 µg/mL | > 400 µg/mL | – | >400 µg/mL | > 400 µg/mL | > 100 µg/mL | > 200 µg/mL | > 400 µg/mL
10 | Cn1c(C(=O)NCCC(=N)N)ccc1[N+](=O)[O-] | > 200 µg/mL | > 50 µg/mL | > 100 µg/mL | > 400 µg/mL | > 100 µg/mL | < 100 M⁻¹ | – | > 400 µg/mL | > 50 µg/mL | > 50 µg/mL | 100 µg/mL (≈ 418 µM) | > 200 µg/mL | > 400 µg/mL | < 100 M⁻¹ | >400 µg/mL | > 400 µg/mL | – | > 100 µg/mL | > 200 µg/mL
11 | CC(NC(=O)c1cc(NC(=O)c2cc(NC(=O)CNC(=N)N)cn2C)cn1C)C(=O)O (stereo not drawn) | > 200 µg/mL | > 100 µg/mL | > 200 µg/mL | > 200 µg/mL | > 200 µg/mL | < 100 M⁻¹ | – | > 200 µg/mL | > 100 µg/mL | > 100 µg/mL | > 200 µg/mL | > 200 µg/mL | > 200 µg/mL | < 100 M⁻¹ | >200 µg/mL | > 200 µg/mL | > 100 µg/mL | > 200 µg/mL | > 200 µg/mL
